Experimental data from ChEMBL document CHEMBL1127532, “Presynaptic cholinergic modulators as potent cognition enhancers and analgesic drugs. 1. Tropic and 2-phenylpropionic acid esters” (J Med Chem, 1994).
Calls of active or inactive are those of the source.

What was measured:
Mus musculus [1] = organism: Mus musculus; test: Analgesic activity as percentage analgesic efficacy on male albino swiss-webster mice with the hotplate test; assay type: functional; set-up: concentration or dose not given beside the values
Outline: (§1)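 Hot-plate test at 52.5 ± 0.1 °C, 45 s cutoff, compound dosed at its maximal nontoxic dose (the highest dose giving no visible behavioural change to blinded observers). Efficacy = (maximum reaction time − pretest time) / the same difference for morphine-HCl 8 mg/kg sc × 100.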

[2] = molecular target: Muscarinic acetylcholine receptor (Mus musculus) (UniProt Q920H4+Q9ERZ4+P12657+P32211+Q9ERZ3); test: Analgesic activity after subcutaneous administration in male albino Swiss-Webster mice with the hotplate test; assay type: functional, organism-based
Outline: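 Mouse hot-plate test, plate held at 52.5 ± 0.1 °C with a 45 s cutoff. Drug given subcutaneously, 8 to 20 mice per test. Potency expressed as ED50.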

[3] = molecular target: Muscarinic acetylcholine receptor; test: Binding affinity for [3H]QNB in membrane preparations from rat brain tissue
Outline: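 [3H]QNB binding to rat brain membrane preparations. pKi calculated with the LIGAND program, mean of at least three experiments.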

Mus musculus [4] = organism: Mus musculus; test: Analgesic activity as percentage analgesic efficacy on male albino Swiss-Webster mice with the hotplate test; Inactive; assay type: functional; outline: as §1
Mus musculus [5] = organism: Mus musculus; test: The compound was evaluated for the analgesic activity as percentage analgesic efficacy on male albino Swiss-Webster mice with the hotplate test; inactive; assay type: functional, organism-based; outline: as §1
Mus musculus [6] = organism: Mus musculus; test: The compound was evaluated for the analgesic activity as percentage analgesic efficacy on male albino Swiss-Webster mice with the hotplate test;Inactive; assay type: functional, organism-based; outline: as §1

SMILES | Analgesic efficacy (Mus musculus [1]) | ED50 [2] | Analgesic efficacy (Mus musculus [4]) | other results
CN1CCC(OC(=O)C(CO)c2ccc(Cl)cc2)CC1 (configuration not stated) | 26% | 5 mg/kg | – | –
CC(C(=O)OC1CC2CCC(C1)N2C)c1cccs1 (configuration not stated) | 21% | 5.4 mg/kg | – | –
CC(C(=O)OC1CC2CCC(C1)N2C)c1ccc(F)cc1 (configuration not stated) | 79% | 31 mg/kg | – | –
CC(C(=O)OC1CC2CCC(C1)N2C)c1ccc(Cl)cc1.O=C(O)/C=C\C(=O)O (configuration not stated) | 83% | 36 mg/kg | – | Log Ki [3]: -7.02
CCN(CC)CCOC(=O)C(CO)c1ccc(Cl)cc1 (configuration not stated) | – | – | inactive | –
CC(C(=O)OC1CC2CCC(C1)N2)c1ccc(Br)cc1 (configuration not stated) | – | – | inactive | –
CC(C(=O)OC1CC2CCC(C1)N2C)c1ccc(N)cc1 (configuration not stated) | 41% | 6 mg/kg | – | –
CN1[C@@H]2CC[C@H]1C[C@@H](OC(=O)C(CO)c1ccccc1)C2 (mixture of isomers) | 42% | 0.7 mg/kg | – | –
CC(COC1CC2CCC(C1)N2C)c1ccc(Br)cc1 (configuration not stated) | 45% | 32 mg/kg | – | –
CC(C(=O)OC1CC2CCC(C1)N2C)c1cccc(Cl)c1 (configuration not stated) | 71% | 37 mg/kg | – | –
CN1[C@@H]2CC[C@H]1C[C@H](OC(=O)[C@@H](CO)c1ccccc1)C2 | 41% | 0.7 mg/kg | – | –
CN1C2CCC1CC(OC(=O)Cc1ccc(Br)cc1)C2 (configuration not stated) | – | – | inactive | –
CC(Cc1ccc(Cl)cc1)C(=O)OC1CC2CCC(C1)N2C (configuration not stated) | – | – | inactive | –
COc1ccc(C(CO)C(=O)OC2CC3CCC(C2)N3C)cc1 (configuration not stated) | – | – | inactive | –
CN(C)CCCOC(=O)C(CO)c1ccccc1.O=C(O)C(Oc1ccccc1)C(Oc1ccccc1)C(=O)O (configuration not stated) | – | – | inactive | –
CC(C(=O)OC1CC2CCC(C1)N2C)c1ccccc1Br (configuration not stated) | 62% | 30 mg/kg | – | –
CCN1C2CCC1CC(OC(=O)C(C)c1ccc(Br)cc1)C2 (configuration not stated) | – | – | – | Analgesic efficacy (Mus musculus [5]): inactive
CN1C2CCC1CC(OC(=O)Cc1ccccc1)C2 (configuration not stated) | – | – | inactive | –
C[C@H](C(=O)OC1CC2CCC(C1)N2C)c1ccccc1 (some centres not stated) | 29% | 3.1 mg/kg | – | –
CN1C2CCC1CC(OC(=O)C(Cl)c1ccccc1)C2 (configuration not stated) | – | – | inactive | –
CCN(CC)CCOC(=O)C(C)c1ccc(Br)cc1 (configuration not stated) | – | – | inactive | –
CC(C(=O)OC1CC2CCC(C1)N2Cc1ccccc1)c1ccc(Br)cc1 (configuration not stated) | 34% | 28 mg/kg | – | –
CC(C(=O)OC1CC2CCC(C1)N2C)c1ccc(Br)cc1 (racemic) | 101% | – | – | –

SMILES | Analgesic efficacy (Mus musculus [1]) | ED50 [2] | Analgesic efficacy (Mus musculus [4]) | other results
CC(C(=O)OC1CC2CCC(C1)N2C)c1ccc(Br)cc1 (stereo in doubt; (-)-19) | 83% | 16 mg/kg | – | –
CC(C)Cc1ccc(C(C)C(=O)OC2CC3CCC(C2)N3C)cc1 (configuration not stated) | 40% | 27 mg/kg | – | –
CC(C(=O)OC1CC2CCC(C1)N2C)c1ccc(Br)cc1 (single isomer, unassigned; (+)) | 92% | 17 mg/kg | – | –
CC(C(=O)OCCCN(C)C)c1ccc(Br)cc1 (configuration not stated) | – | – | inactive | –
CC(C(=O)OC1CCN(C)CC1)c1ccc(Br)cc1 (configuration not stated) | – | – | inactive | –
CC(C(=O)OC1CC2CCC(C1)N2C)c1ccc(Cl)c(Cl)c1 (configuration not stated) | 42% | 1 mg/kg | – | –
CC(C(=O)OC1CC2CCC(C1)N2C)c1ccc([N+](=O)[O-])cc1 (configuration not stated) | 38% | 18 mg/kg | – | –
COc1ccc(C(C)C(=O)OC2CC3CCC(C2)N3C)cc1 (configuration not stated) | 97% | 32 mg/kg | – | –
O=C(OC1CC2CCC(C1)N2)C(CO)c1ccccc1 (configuration not stated) | 35% | 5 mg/kg | – | –
CN1[C@@H]2CC[C@H]1C[C@H](OC(=O)[C@H](CO)c1ccccc1)C2 | – | – | inactive | –
CC(C(=O)OC1CC2CCC(C1)N2C)c1ccc(Br)cc1.O=C(O)/C=C\C(=O)O (racemic) | – | – | – | Log Ki [3]: -6.96
CN1C2CCC1CC(OC(=O)C(CO)c1ccc(Cl)cc1)C2 (configuration not stated) | 37% | 0.6 mg/kg | – | –
C[C@@H](C(=O)OC1CC2CCC(C1)N2C)c1ccccc1 (some centres not stated) | – | – | – | Analgesic efficacy (Mus musculus [6]): inactive
CC(C(=O)OC1CC2CCC(C1)N2C)c1ccccc1Cl (configuration not stated) | 83% | 36 mg/kg | – | –
CCN(CC)CC#CCOC(=O)C(CO)c1ccccc1.O=C(O)C(Oc1ccccc1)C(Oc1ccccc1)C(=O)O (configuration not stated) | – | – | inactive | –
CC(C(=O)OC1CC2CCC(C1)N2C)c1ccc(C(F)(F)F)cc1 (configuration not stated) | 26% | 31 mg/kg | – | –
CC(C(=O)OC1CC2CCC(C1)N2C)c1ccsc1 (configuration not stated) | 44% | 22 mg/kg | – | –
CCN(CC)CC#CCOC(=O)C(C)c1ccc(Br)cc1 (configuration not stated) | – | – | inactive | –
CC(C(=O)OC1CC2CCC(C1)N2C)c1ccccc1 (racemic) | 35% | 5 mg/kg | – | –
CC(C(=O)OC1CC2CCC(C1)N2C)c1ccc(N(C)C)cc1 (configuration not stated) | – | – | inactive | –
CCN1C2CCC1CC(OC(=O)C(CO)c1ccccc1)C2 (configuration not stated) | 33% | 7.3 mg/kg | – | –
CCC(C(=O)OC1CC2CCC(C1)N2C)c1ccc(Br)cc1 (configuration not stated) | 81% | 33 mg/kg | – | –
